In ChEMBL document CHEMBL4138227, “Identification of an oxime-containing C-glucosylarene as a potential inhibitor of sodium-dependent glucose co-transporter 2” (Eur J Med Chem, 2018):

Experiments:
[1] = molecular target: T1, Sodium/glucose cotransporter 2 (Homo sapiens, UniProt P31639); test: Inhibition of human SGLT2 expressed in CHO cells assessed as reduction in [14C]AMG uptake after 1 hr by microbeta counting method; type: cell-based
T1 sequence (P31639 whole entry): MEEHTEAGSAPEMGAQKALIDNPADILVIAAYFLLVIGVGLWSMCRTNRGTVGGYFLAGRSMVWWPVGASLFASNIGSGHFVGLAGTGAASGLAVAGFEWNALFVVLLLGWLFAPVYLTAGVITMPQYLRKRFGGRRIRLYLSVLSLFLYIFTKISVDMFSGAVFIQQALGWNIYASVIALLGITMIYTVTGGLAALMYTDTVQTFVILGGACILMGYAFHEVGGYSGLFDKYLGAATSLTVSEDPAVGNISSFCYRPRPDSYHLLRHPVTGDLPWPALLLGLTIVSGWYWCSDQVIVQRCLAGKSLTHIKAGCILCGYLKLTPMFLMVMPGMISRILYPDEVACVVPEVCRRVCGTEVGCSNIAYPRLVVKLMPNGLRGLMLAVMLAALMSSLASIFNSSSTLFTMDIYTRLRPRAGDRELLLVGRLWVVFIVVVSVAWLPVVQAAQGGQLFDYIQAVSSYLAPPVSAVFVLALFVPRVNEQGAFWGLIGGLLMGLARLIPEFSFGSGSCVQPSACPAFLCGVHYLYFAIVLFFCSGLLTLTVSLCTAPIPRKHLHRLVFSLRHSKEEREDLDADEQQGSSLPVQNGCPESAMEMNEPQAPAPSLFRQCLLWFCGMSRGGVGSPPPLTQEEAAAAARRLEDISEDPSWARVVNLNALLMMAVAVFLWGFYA
How it was run: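 CHO cells stably expressing human SGLT2 (or SGLT1); inhibition of sodium-dependent uptake of [14C]α-methyl-D-glucopyranoside measured; EC50 from at least two independent experiments, each in triplicate.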

[2] = Volume of distribution at steady state in Sprague-Dawley rat at 0.9 mg/kg, iv; type: ADME, organism-based; settings: in vivo, read-out: Vdss
[3] = Elimination half life in Sprague-Dawley rat at 0.9 mg/kg, iv; type: ADME, organism-based; settings: in vivo, read-out: beta t1/2 (converted)
[4] = AUC (0 to infinity) in Sprague-Dawley rat at 0.9 mg/kg, iv; type: ADME, organism-based; set-up: dose 0.9 mg/kg, route intravenous, time infinity; settings: in vivo
How it was run: (§1)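 Rats got a single intravenous or oral dose, with 3 animals per route. Pharmacokinetic parameters were derived, including T1/2, clearance, Vss, Cmax, Tmax, AUC(0-inf) and oral bioavailability (F).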

[5] = Clearance in Sprague-Dawley rat at 0.9 mg/kg, iv; type: ADME, organism-based; settings: in vivo
[6] = Elimination half life in Sprague-Dawley rat at 1 mg/kg, po; type: ADME, organism-based; settings: in vivo, read-out: beta t1/2 (converted)
[7] = Volume of distribution at steady state in Sprague-Dawley rat at 1 mg/kg, iv; type: ADME, organism-based; settings: in vivo, read-out: Vdss
[8] = Tmax in Sprague-Dawley rat at 1 mg/kg, po; type: ADME, organism-based; settings: in vivo
[9] = Clearance in Sprague-Dawley rat at 1 mg/kg, iv; type: ADME, organism-based; settings: in vivo
[10] = AUC (0 to infinity) in Sprague-Dawley rat at 1 mg/kg, po; type: ADME, organism-based; set-up: dose 1 mg/kg, time infinity, route oral; settings: in vivo; how it was run: as §1
[11] = AUC (0 to infinity) in Sprague-Dawley rat at 1 mg/kg, iv; type: ADME, organism-based; set-up: dose 1 mg/kg, time infinity, route intravenous; settings: in vivo; how it was run: as §1
[12] = Cmax in Sprague-Dawley rat at 1 mg/kg, po; type: ADME, organism-based; set-up: dose 1 mg/kg, route oral; settings: in vivo
[13] = Elimination half life in Sprague-Dawley rat at 1 mg/kg, iv; type: ADME, organism-based; settings: in vivo, read-out: beta t1/2 (converted)
[14] = Oral bioavailability in Sprague-Dawley rat at 1 mg/kg; type: ADME, organism-based; settings: in vivo

EC50 [1] [nM] | Compound | further results
208 | CCOc1ccc(Cc2cc([C@@H]3O[C@H](/C=N/NC(=O)c4ccsc4)[C@@H](O)[C@H](O)[C@H]3O)ccc2Cl)cc1 | 
431 | C#CCO/N=C/[C@H]1O[C@@H](c2ccc(Cl)c(Cc3ccc(OCC)cc3)c2)[C@H](O)[C@@H](O)[C@@H]1O | 
65 | CCOc1ccc(Cc2cc([C@@H]3O[C@H](/C=N/NC(=O)c4ccc(Cl)cc4)[C@@H](O)[C@H](O)[C@H]3O)ccc2Cl)cc1 | 
396 | CCC#CCO/N=C/[C@H]1O[C@@H](c2ccc(Cl)c(Cc3ccc(OCC)cc3)c2)[C@H](O)[C@@H](O)[C@@H]1O | 
151 | CCOc1ccc(Cc2cc([C@@H]3O[C@H](CNNC(=O)c4ccco4)[C@@H](O)[C@H](O)[C@H]3O)ccc2Cl)cc1 | 
1950 | CCOc1ccc(Cc2cc([C@@H]3O[C@H](/C=N/OCC4CC4)[C@@H](O)[C@H](O)[C@H]3O)ccc2Cl)cc1 | 
194 | CCOc1ccc(Cc2cc([C@@H]3O[C@H](/C=N/OCCO)[C@@H](O)[C@H](O)[C@H]3O)ccc2Cl)cc1 | 
370 | CCOc1ccc(Cc2cc([C@@H]3O[C@H](/C=N/Nc4ccc([N+](=O)[O-])cc4)[C@@H](O)[C@H](O)[C@H]3O)ccc2Cl)cc1 | 
8540 | CCOc1ccc(Cc2cc([C@@H]3O[C@H](/C=N/OCCC(C)(C)C)[C@@H](O)[C@H](O)[C@H]3O)ccc2Cl)cc1 | 
130 | CCOc1ccc(Cc2cc([C@@H]3O[C@H](/C=N/NC(=O)c4ccccc4)[C@@H](O)[C@H](O)[C@H]3O)ccc2Cl)cc1 | Vd [2]: 1.4 L/kg; half-life [3]: 0.36 h; AUC(0-inf) [4]: 206 ng·h/mL; clearance [5]: 75.7 mL/min/kg
38 | CCOc1ccc(Cc2cc([C@@H]3O[C@H](/C=N/NCc4ccccc4)[C@@H](O)[C@H](O)[C@H]3O)ccc2Cl)cc1 | 
211 | CCOc1ccc(Cc2cc([C@@H]3O[C@H](CNNc4ccc([N+](=O)[O-])cc4)[C@@H](O)[C@H](O)[C@H]3O)ccc2Cl)cc1 | 
63 | CCOc1ccc(Cc2cc([C@@H]3O[C@H](CNOC)[C@@H](O)[C@H](O)[C@H]3O)ccc2Cl)cc1 | half-life [6]: 3 h; Vd [7]: 1.8 L/kg; Tmax [8]: 1.3 h; clearance [9]: 16.5 mL/min/kg; AUC(0-inf) [10]: 352 ng·h/mL; AUC(0-inf) [11]: 1070 ng·h/mL; Cmax [12]: 67.2 ng/mL; half-life [13]: 1.9 h; bioavailability [14]: 32.8%
